The record followed here is ChEMBL document CHEMBL4808210, “Mapping Chromone-3-Phenylcarboxamide Pharmacophore: Quid Est Veritas?” (J Med Chem, 2021).

Molecules are shown by their SMILES. The source made the active and inactive calls. The calls are words filed in the database; no cut-off is given here.

Data set [1] deals with HEK293. Description: Cytotoxicity against HEK293 cells incubated for 24 to 48 hrs by Celltiter-Glo assay. Type of data set: cell-based, Homo sapiens.
For data set [2], the target named is ATP-dependent translocase ABCB1 (Homo sapiens, UniProt P08183). Description: Modulation of P-gp-mediated Rhodamine-123 efflux in human Caco-2 cells assessed as Rhodamine-123 accumulation at 10 uM pretreated for 30 mins in presence or absence of Zos followed by Rho-123 addition and measured after 90 mins by fluorescence spectroscopy. The data set is classed as cell-based. The following applies: caco-2, 2 h, time 120 min. The essentials:
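Caco-2 cells were exposed to compounds at 10 μM during incubation with the P-gp substrate rhodamine 123 (5 μM). Zosuquidar served as the specific P-gp inhibitor. Cellular rhodamine 123 was read by fluorescence spectroscopy. Mean ± SEM of at least three independent experiments in triplicate.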
(Caco-2 cells form a polarised layer with tight junctions and transporters.)

The target in data set [3] is T1, Amine oxidase [flavin-containing] B (Homo sapiens, UniProt P27338).
T1 sequence (P27338 whole entry): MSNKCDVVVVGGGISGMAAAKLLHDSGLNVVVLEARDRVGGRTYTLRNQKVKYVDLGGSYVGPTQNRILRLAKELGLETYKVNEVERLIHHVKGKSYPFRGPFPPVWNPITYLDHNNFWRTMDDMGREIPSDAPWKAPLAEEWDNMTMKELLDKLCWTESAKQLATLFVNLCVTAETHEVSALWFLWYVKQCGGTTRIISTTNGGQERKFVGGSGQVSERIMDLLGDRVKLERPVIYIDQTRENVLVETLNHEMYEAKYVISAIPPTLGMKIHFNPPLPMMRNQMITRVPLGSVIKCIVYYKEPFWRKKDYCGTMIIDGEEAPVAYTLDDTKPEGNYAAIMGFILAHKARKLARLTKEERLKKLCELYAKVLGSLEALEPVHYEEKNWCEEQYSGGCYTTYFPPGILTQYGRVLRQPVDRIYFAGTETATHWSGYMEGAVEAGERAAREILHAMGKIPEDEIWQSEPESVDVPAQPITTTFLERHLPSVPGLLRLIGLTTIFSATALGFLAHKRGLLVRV
The experiment in a line: Inhibition of recombinant human MAO-B expressed in baculovirus infected BTI-TN- 5B1-4 insect cells using kynuramine as substrate preincubated for 10 mins in presence of substrate followed by enzyme addition and measured every minute for 30 mins by spectrophotometry analysis. Type of data set: cell-based.

The species entered for a further data set is Homo sapiens. Description: Selectivity index, ratio of IC50 for recombinant human MAO-A expressed in baculovirus infected BTI-TN- 5B1-4 insect cells to IC50 for recombinant human MAO-B expressed in baculovirus infected BTI-TN- 5B1-4 insect cells using kynuramine as substrate preincubated for 10 mins in presence of substrate followed by enzyme addition and measured every minute for 30 mins by spectrophotometry analysis. The essentials: (§1)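 Recombinant hMAO-A and hMAO-B were assayed with kynuramine as substrate. Percent inhibition was taken at 10 μM, the highest concentration tested. Where the hMAO-A IC₅₀ was not reached, it was taken as 10 μM.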

Another data set concerns Caco-2. The experiment in a line: Cytotoxicity against human Caco-2 cells assessed as effect on cell viability at 1 to 10 uM measured after 24 hrs by MTT assay. The data set is classed as cell-based. The following applies: caco-2, 24 h, dose 1-10 µM. The essentials: (§2)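 Caco-2 cells, and SH-SY5Y cells first differentiated toward a dopaminergic-like phenotype, were treated for 24 h with compounds at 1 and 10 μM. Metabolic activity was read as MTT reduction to formazan, relative to untreated cells. Mean ± SEM of at least three independent experiments, each in triplicate.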
On the technique in general: Formazan colour is commonly taken as a measure of viable cells.

The test system of data set [4] is HUVEC. Description: Cytotoxicity against HUVEC cells incubated for 24 to 48 hrs by Celltiter-Glo assay. The data set is classed as cell-based, Homo sapiens. (In ATP-based viability assays light output follows the ATP content of the culture.)
Data set [5] concerns the target T2, Amine oxidase [flavin-containing] A (Homo sapiens, UniProt P21397).
T2 sequence (P21397 whole entry): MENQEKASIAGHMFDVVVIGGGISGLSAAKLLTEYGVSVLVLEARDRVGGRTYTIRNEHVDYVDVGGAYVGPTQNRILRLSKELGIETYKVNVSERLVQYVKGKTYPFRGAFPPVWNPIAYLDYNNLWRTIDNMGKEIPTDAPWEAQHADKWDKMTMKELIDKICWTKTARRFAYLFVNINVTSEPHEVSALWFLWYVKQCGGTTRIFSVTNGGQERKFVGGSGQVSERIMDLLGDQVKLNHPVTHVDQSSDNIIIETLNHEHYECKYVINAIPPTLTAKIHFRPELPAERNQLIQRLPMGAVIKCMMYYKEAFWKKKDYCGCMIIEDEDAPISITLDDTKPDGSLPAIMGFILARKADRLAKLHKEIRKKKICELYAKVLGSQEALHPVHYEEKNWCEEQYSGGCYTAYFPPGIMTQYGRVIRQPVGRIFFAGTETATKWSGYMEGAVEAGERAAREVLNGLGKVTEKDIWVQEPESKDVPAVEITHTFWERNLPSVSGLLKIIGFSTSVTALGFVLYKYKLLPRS
Description: Inhibition of recombinant human MAO-A expressed in baculovirus infected BTI-TN- 5B1-4 insect cells using kynuramine as substrate preincubated for 10 mins in presence of substrate followed by enzyme addition and measured every minute for 30 mins by spectrophotometry analysis. The essentials: as §1

In data set [6] the test system is SH-SY5Y. The experiment in a line: Cytotoxicity against human SH-SY5Y cells assessed as effect on NR uptake at 1 to 10 uM measured after 24 hrs by neutral red uptake assay. Type of data set: cell-based. The following applies: dose 1-10 µM. The essentials:
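Differentiated SH-SY5Y cells were exposed to compounds at 1 and 10 μM for 24 h. Lysosomal activity was read as neutral red dye uptake and compared with untreated cells. Mean ± SEM of at least three independent experiments run in triplicate.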

For a further data set, the target named is hERG (Homo sapiens, UniProt Q12809). The experiment in a line: Inhibition of human ERG at 10 uM incubated for 2 hrs by fluorescence polarization assay relative to control. The essentials: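 hERG binding was measured by fluorescence polarization, using a homogenized membrane preparation containing hERG plus a fluorescent tracer. A drop in FP signal from tracer displacement was read as inhibition. Compounds were tested at 10 μM.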

The subject of data set [7] is SH-SY5Y. The experiment in a line: Protection against iron(III)-induced damage in human SH-SY5Y cells assessed as increase in lysosomal activity at 1 to 10 uM pretreated for 30 mins followed by iron(III) treatment at 1000 uM after 24 hrs by NR uptake assay. The following applies: dose 1-10 µM, time 24.5 hrs. The data set is classed as functional, cell-based. The gist of the method:
(§3)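 Differentiated SH-SY5Y cells were pretreated with compounds at 1 or 10 μM for 30 min, then exposed to iron(III) at 1000 or 1500 μM for 24 h. Viability was read by neutral red uptake. Mean ± SD of three independent experiments, two-way ANOVA.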

Data set [8] has as its system HUVEC. Description: Cytotoxicity against HUVEC cells at 10 uM incubated for 24 to 48 hrs by Celltiter-Glo assay relative to control. Type of data set: cell-based. The following applies: human, time 24-48 hrs. The essentials:
(§4)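 Cells (HEK-293, HUVEC, MCF-7) exposed to test compounds at 10 μM for 24 h; cytotoxicity read in triplicate with a luminescence kit measuring intracellular ATP levels.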

In data set [9] the test system is SH-SY5Y. Description: Protection against iron(III)-induced damage in human SH-SY5Y cells assessed as increase in lysosomal activity at 1 to 10 uM pretreated for 30 mins followed by iron(III) treatment at 1500 uM after 24 hrs by NR uptake assay. The note with it: dose 1-10 µM, time 24.5 hrs. Type of data set: functional, cell-based. The gist of the method:
as §3

The subject of data set [10] is HEK293. Description: Cytotoxicity against HEK293 cells at 10 uM incubated for 24 to 48 hrs by Celltiter-Glo assay relative to control. The data set is classed as cell-based. The note with it: human, hek293, 10 µM, time 24-48 hrs. The essentials: as §4
The subject of data set [11] is MCF7. The experiment in a line: Cytotoxicity against human MCF7 cells incubated for 24 to 48 hrs by Celltiter-Glo assay. Type of data set: cell-based.
The subject of data set [12] is MCF7. Description: Cytotoxicity against human MCF7 cells at 10 uM incubated for 24 to 48 hrs by Celltiter-Glo assay relative to control. The data set is classed as cell-based. The following applies: mcf7, 10 µM, time 24-48 hrs. The gist of the method:
as §4

The next data set addresses T3, MAO-A (Homo sapiens, UniProt P21397).
T3 sequence (P21397 whole entry): T2 sequence (P21397 whole entry)
Description: Inhibition of recombinant human MAO-A expressed in baculovirus infected BTI-TN- 5B1-4 insect cells at 10 uM using kynuramine as substrate preincubated for 10 mins in presence of substrate followed by enzyme addition and measured every minute for 30 mins by spectrophotometry analysis relative to control. The following applies: probe kynuramine, time 40 min. The essentials:
as §1

For data set [13], the system named is SH-SY5Y. The experiment in a line: Cytotoxicity against human SH-SY5Y cells assessed as reduction in cell viability at 10 uM measured after 24 hrs by MTT assay relative to control. The data set is classed as cell-based. The essentials:
as §2

The nature of data set [14]: Solubility of the compound in phosphate buffer at > 10 uM. The data set is classed as physicochemical.
Data set [15] concerns the target T1, Amine oxidase [flavin-containing] B. The experiment in a line: Inhibition of recombinant human MAO-B expressed in baculovirus infected BTI-TN- 5B1-4 insect cells at 10 uM using kynuramine as substrate preincubated for 10 mins in presence of substrate followed by enzyme addition and measured every minute for 30 mins by spectrophotometry analysis relative to control. The following applies: BTI-TN-5B1-4, human, 0.5 h, time 40 min. The essentials: as §1

Chain of ATP-dependent translocase ABCB1 (P08183 whole entry): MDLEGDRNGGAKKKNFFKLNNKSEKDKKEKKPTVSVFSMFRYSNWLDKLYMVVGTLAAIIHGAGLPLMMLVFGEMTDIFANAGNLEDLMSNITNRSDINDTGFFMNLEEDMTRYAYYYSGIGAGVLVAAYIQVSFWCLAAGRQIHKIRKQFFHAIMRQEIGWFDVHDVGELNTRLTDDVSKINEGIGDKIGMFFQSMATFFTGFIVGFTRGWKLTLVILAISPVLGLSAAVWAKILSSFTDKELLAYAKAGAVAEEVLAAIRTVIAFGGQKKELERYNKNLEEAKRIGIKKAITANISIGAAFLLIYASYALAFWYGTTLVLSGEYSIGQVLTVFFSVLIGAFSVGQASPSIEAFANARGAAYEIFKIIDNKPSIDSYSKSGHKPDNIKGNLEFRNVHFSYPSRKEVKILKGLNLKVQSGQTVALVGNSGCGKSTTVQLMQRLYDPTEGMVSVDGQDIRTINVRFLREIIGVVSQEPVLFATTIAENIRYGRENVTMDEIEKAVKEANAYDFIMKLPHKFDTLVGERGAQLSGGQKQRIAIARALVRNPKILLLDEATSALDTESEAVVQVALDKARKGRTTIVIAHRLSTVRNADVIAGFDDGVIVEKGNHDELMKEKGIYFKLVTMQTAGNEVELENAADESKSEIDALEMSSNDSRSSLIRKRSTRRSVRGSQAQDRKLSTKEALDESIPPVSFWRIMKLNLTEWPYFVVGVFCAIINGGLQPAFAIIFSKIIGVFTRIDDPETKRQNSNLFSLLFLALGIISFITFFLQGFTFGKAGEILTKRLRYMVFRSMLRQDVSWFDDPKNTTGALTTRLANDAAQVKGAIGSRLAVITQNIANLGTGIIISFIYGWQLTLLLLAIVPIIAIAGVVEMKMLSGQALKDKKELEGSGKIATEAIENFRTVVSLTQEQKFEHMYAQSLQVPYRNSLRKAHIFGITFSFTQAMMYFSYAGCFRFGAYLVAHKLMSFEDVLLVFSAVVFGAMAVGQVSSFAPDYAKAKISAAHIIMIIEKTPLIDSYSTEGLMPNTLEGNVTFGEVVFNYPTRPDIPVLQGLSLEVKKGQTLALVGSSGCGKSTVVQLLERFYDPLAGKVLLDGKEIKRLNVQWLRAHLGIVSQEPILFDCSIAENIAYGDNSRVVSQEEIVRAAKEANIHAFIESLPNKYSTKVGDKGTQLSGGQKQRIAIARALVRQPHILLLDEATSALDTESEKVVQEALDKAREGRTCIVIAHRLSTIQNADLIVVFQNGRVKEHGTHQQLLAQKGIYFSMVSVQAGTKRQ
Chain of hERG (Q12809 whole entry): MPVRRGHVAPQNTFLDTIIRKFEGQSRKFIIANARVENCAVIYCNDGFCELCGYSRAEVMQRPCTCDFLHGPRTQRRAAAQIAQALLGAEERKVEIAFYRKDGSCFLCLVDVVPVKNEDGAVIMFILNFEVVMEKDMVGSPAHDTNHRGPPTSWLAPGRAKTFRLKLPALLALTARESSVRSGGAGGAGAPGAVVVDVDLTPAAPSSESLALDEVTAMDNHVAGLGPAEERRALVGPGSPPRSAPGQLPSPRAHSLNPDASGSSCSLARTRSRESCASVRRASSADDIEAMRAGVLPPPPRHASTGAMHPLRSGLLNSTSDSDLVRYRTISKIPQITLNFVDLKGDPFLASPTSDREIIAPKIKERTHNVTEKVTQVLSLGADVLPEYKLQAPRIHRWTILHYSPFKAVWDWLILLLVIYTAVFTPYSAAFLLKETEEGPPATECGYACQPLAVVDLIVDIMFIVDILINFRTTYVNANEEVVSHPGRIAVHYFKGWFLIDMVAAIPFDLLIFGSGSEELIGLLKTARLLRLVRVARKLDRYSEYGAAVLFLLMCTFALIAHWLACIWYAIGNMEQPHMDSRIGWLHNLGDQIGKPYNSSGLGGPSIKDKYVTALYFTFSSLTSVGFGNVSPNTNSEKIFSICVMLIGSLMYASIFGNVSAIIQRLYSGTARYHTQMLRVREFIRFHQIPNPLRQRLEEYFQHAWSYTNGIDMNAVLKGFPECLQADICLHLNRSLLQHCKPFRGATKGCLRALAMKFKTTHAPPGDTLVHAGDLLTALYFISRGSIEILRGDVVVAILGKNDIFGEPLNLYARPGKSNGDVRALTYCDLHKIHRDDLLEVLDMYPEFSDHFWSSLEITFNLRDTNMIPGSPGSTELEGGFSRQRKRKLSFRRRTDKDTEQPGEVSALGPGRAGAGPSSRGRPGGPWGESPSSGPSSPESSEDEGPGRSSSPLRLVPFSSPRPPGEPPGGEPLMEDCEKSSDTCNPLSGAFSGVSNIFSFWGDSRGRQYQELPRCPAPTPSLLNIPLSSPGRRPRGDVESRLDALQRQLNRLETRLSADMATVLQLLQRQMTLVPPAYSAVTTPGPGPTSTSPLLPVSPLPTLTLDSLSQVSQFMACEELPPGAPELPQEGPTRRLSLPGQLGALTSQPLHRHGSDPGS

As a reminder, the IC50 is the concentration that gives 50% inhibition. Usually inhibition stands for the relative decrease from the control value, in per cent. For `O=C(Nc1ccc(Cl)c(Cl)c1)C1=Cc2ccccc2OC1`, the IC50 entry in the data set with HEK293 [1] was “Not Active”; in [3], 0.00316 µM; in the data set with HUVEC [4] (Homo sapiens, HUVEC, read-out: IC50), 8.4 µM; in data set [5] it was 4.13 µM; with MCF7 [11], “Not Active”. Besides, the Activity result in data set [2] is given as “Not Active”; with Caco-2, “Non-Toxic”; in the data set on SH-SY5Y [6], “Non-Toxic”; with HUVEC [8], 64.4%; in the data set on HEK293 [10], under 10%; with MCF7 [12], under 10%. Besides, the Ratio IC50 in the data set listed under Homo sapiens amounted to 1300. The inhibition at 2 h, 10 µM on hERG is under 10%. Further, the result with SH-SY5Y [7] and with SH-SY5Y [9] was inactive.
As to `Cc1ccc(NC(=O)C2=Cc3ccccc3OC2)cc1C`, the IC50 in [3] turned out to be 0.0457 µM; in data set [5], 13.7 µM. In addition, the Ratio IC50 in the data set filed under Homo sapiens was found to be 300. Besides, the Activity entry with Caco-2 and in the data set with SH-SY5Y [6] was “Non-Toxic” each time.
As to `O=C(Nc1cccc(Cl)c1)C1COc2ccccc2C1` (centres undefined), the IC50 in [3] was determined as 0.957 µM. For the same compound, in the data set filed under Homo sapiens, the Ratio IC50 is over 10.4. In addition, the inhibition at 0.5 h, 10 µM on MAO-A came out at 10.9%.
Take `O=C(Nc1cccc(Cl)c1)c1coc2ccccc2c1=O`: the IC50 result in the data set with HEK293 [1], with HUVEC [4] (huvec) and with MCF7 [11] was “Not Active” throughout. Further, the Activity result was “Not Active” in data set [2]; “Non-Toxic” in the data set with Caco-2; “Non-Toxic” in the data set with SH-SY5Y [6]; under 10% in the data set on HUVEC [8]; under 10% in the data set with HEK293 [10]; under 85% in the data set on SH-SY5Y [13]. This compound also registered an Activity in the data set with MCF7 [12] of under 10%. This compound came in with an inhibition at 2 h, 10 µM at hERG of under 10%. Also, the outcome with SH-SY5Y [7] and in the data set with SH-SY5Y [9] was inactive.
In the case of `O=C(Nc1ccc(Cl)c(Cl)c1)c1cc2ccccc2oc1=O`, the solubility result in data set [14] is given as “Insoluble”.
Turning to `Cn1c(=O)c(C(=O)Nc2cccc(Cl)c2)cc2ccccc21`, in [14], the solubility result is given as “Insoluble”.
Consider `COc1ccc(NC(=O)C2COc3ccccc3C2)cc1OC` (centres undefined), for which the inhibition at 0.5 h, 10 µM on MAO-A was 11.8%. In addition, in data set [15], the inhibition at 10 µM amounted to 14%.
For `O=C(Nc1cccc(Cl)c1)c1cc2ccccc2[nH]c1=O`, the inhibition at 0.5 h, 10 µM on MAO-A is 2.65%. Further, the inhibition at 10 µM in [15] was 8.9%.
In the case of `Cc1ccc(NC(=O)c2cc3ccccc3n(C)c2=O)cc1C`, the inhibition at 0.5 h, 10 µM at MAO-A came out at 7.65%. The inhibition at 10 µM in [15] was determined as 21%.
As to `Cc1ccc(NC(=O)c2csc3ccccc3c2=O)cc1C`, in data set [3], the IC50 is 0.00335 µM. Moreover, in the data set listed under Homo sapiens, the Ratio IC50 is over 2990. Further, the Activity result with Caco-2 and in the data set with SH-SY5Y [6] was “Non-Toxic” throughout. Further, on MAO-A, the inhibition at 0.5 h, 10 µM is 0.2%.
